# From ChEMBL document CHEMBL4017537, “Discovery of a Potent and Specific M. tuberculosis Leucyl-tRNA Synthetase Inhibitor: (S)-3-(Aminomethyl)-4-chloro-7-(2-hydroxyethoxy)benzo[c][1,2]oxaborol-1(3H)-ol (GSK656)” (J Med Chem, 2017)
# How the values were obtained:
# [1] = system: Mycobacterium tuberculosis; assay: Antimicrobial activity against Mycobacterium tuberculosis H37Rv infected in C57BL/6J mouse assessed as log reduction in bacterial load in lungs administered qd for 8 consecutive weeks starting from 6 weeks post infection measured 24 hrs post last dose; assay type: functional
# Procedure, shortened: (§1)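 C57BL/6J mice infected intratracheally with ~10² CFU M. tuberculosis H37Rv. Dosed QD, 7 days/week, for 8 weeks starting 6 weeks post-infection; killed ≥24 h after last dose. Lung homogenates plated on 7H11/10% OADC for 21 days at 37 °C. n = 3 per dose group, 7 for controls; mean (SD); ANOVA with Dunnett's test versus 14-week untreated.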
# [2] = system: Mycobacterium tuberculosis; assay: Antimicrobial activity against Mycobacterium tuberculosis H37Rv infected in C57BL/6J mouse assessed as bacterial load in lungs at 1 mg/kg qd administered for 8 consecutive weeks starting from 6 weeks post infection measured 24 hrs post last dose (reference value: 6.4 +/- 0.3 log10CFU); assay type: functional; procedure, shortened: as §1
# [3] = Volume of distribution at steady state in C57BL/6 mouse at 5.5 mg/kg, iv administered as single dose measured up to 24 hrs by LC-MS/MS analysis; assay type: ADME, organism-based; conditions: in vivo, read-out: Vdss
# Procedure, shortened: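 C57BL/6 female mice (18−20 g) got one intravenous dose in saline. Whole blood (15 μL) was taken by lateral tail-vein puncture from each of 3 mice at 5, 15 and 30 min and at 1, 2, 4, 8 and 24 h postdose, and drug concentrations were measured in peripheral blood.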
# [4] = Tmax in C57BL/6 mouse at 30 mg/kg administered as single dose via oral gavage measured up to 24 hrs by LC-MS/MS analysis; assay type: ADME, organism-based; conditions: in vivo
# Procedure, shortened: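 C57BL/6 female mice (18−20 g) got one oral gavage dose of 30 mg/kg in 1% methylcellulose. Peripheral whole blood was sampled from 15 min to 24 h postdose, n = 3 mice per time point, and drug concentrations were measured in blood.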
# [5] = Half life in C57BL/6 mouse at 5.5 mg/kg, iv administered as single dose measured up to 24 hrs by LC-MS/MS analysis; assay type: ADME, organism-based; conditions: in vivo
# [6] = system: Mycobacterium tuberculosis; assay: Antimicrobial activity against Mycobacterium tuberculosis H37Rv infected in C57BL/6J mouse assessed as bacterial load in lungs at 3 mg/kg qd administered for 8 consecutive weeks starting from 6 weeks post infection measured 24 hrs post last dose (reference value: 6.4 +/- 0.3 log10CFU); assay type: functional; procedure, shortened: as §1
# [7] = Toxicity in mouse; assay type: organism-based; conditions: in vivo
# [8] = system: Mycobacterium tuberculosis; assay: Antimicrobial activity against Mycobacterium tuberculosis H37Rv infected in C57BL/6J mouse assessed as bacterial load in lungs at 10 mg/kg qd administered for 8 consecutive weeks starting from 6 weeks post infection measured 24 hrs post last dose (reference value: 6.4 +/- 0.3 log10CFU); assay type: functional; procedure, shortened: as §1
# [9] = AUC (0 to infinity) in C57BL/6 mouse at 5.5 mg/kg, iv administered as single dose measured up to 24 hrs by LC-MS/MS analysis; assay type: ADME, organism-based; parameters: dose 5.5 mg/kg, time infinity, route intravenous; conditions: in vivo
# [10] = system: Mycobacterium tuberculosis; assay: Antimicrobial activity against Mycobacterium tuberculosis H37Rv infected in C57BL/6J mouse assessed as bacterial load in lungs at 30 mg/kg qd administered for 8 consecutive weeks starting from 6 weeks post infection measured 24 hrs post last dose (reference value: 6.4 +/- 0.3 log10CFU); assay type: functional; procedure, shortened: as §1
# [11] = target: Leucine--tRNA ligase, cytoplasmic (Homo sapiens, UniProt Q9P2J5); assay: Inhibition of human N-terminal 6His-tagged cytoplasmic LeuRS expressed in Escherichia coli BL21(DE3) assessed as […] after 20 mins by liquid scintillation counting analysis
# Leucine--tRNA ligase, cytoplasmic, sequence (Q9P2J5 whole entry): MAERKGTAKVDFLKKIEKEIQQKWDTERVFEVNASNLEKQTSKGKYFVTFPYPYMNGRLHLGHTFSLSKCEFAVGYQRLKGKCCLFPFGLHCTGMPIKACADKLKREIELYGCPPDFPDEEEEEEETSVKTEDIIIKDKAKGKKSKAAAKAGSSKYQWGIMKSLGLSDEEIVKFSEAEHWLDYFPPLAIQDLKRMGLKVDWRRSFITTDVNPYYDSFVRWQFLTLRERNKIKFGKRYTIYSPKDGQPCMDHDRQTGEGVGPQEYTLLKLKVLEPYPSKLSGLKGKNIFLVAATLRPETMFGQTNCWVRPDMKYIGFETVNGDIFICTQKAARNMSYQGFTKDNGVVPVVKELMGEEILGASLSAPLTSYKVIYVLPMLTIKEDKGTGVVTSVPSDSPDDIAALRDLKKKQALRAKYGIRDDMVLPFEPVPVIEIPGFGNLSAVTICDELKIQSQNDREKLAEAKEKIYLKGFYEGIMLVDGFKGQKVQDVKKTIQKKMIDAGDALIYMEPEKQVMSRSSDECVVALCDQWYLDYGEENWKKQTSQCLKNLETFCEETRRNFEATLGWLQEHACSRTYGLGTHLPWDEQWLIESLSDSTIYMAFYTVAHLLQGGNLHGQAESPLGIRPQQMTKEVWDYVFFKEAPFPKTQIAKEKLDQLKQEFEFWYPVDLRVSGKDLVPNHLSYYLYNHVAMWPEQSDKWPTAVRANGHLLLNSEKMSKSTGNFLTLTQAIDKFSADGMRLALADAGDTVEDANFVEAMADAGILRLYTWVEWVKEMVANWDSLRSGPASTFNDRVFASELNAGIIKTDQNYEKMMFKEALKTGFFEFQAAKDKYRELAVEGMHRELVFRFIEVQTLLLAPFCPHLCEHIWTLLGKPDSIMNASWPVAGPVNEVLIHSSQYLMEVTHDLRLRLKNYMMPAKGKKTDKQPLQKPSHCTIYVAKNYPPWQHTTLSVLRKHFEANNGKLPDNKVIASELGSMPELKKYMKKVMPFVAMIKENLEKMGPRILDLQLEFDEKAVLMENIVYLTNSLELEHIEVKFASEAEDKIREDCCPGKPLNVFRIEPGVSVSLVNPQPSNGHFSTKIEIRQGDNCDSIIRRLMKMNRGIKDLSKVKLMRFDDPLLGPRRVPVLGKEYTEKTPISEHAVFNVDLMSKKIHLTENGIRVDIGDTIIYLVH
# Mus musculus [12] = assay: Dose normalized AUC (0 to infinity) in C57BL/6 mouse at 5.5 mg/kg, iv administered as single dose measured up to 24 hrs by LC-MS/MS analysis; assay type: ADME, organism-based; conditions: in vivo
# [13] = AUC (0 to 24 hrs) in C57BL/6 mouse at 30 mg/kg administered as single dose via oral gavage by LC-MS/MS analysis; assay type: ADME, organism-based; parameters: time < 24 hr, dose 30 mg/kg, route oral; conditions: in vivo
# Mus musculus [14] = assay: Dose normalized AUC (0 to 24 hrs) in C57BL/6 mouse at 30 mg/kg administered as single dose via oral gavage by LC-MS/MS analysis; assay type: ADME, organism-based; conditions: in vivo
# [15] = system: Mycobacterium tuberculosis; assay: Antimicrobial activity against Mycobacterium tuberculosis H37Rv infected in C57BL/6J mouse assessed as bacterial load in lungs at 0.1 mg/kg qd administered for 8 consecutive weeks starting from 6 weeks post infection measured 24 hrs post last dose (reference value: 6.4 +/- 0.3 log10CFU); assay type: functional; procedure, shortened: as §1
# [16] = Cmax in C57BL/6 mouse at 30 mg/kg administered as single dose via oral gavage measured up to 24 hrs by LC-MS/MS analysis; assay type: ADME, organism-based; parameters: dose 30 mg/kg, route oral; conditions: in vivo
# [17] = Clearance in C57BL/6 mouse at 5.5 mg/kg, iv administered as single dose measured up to 24 hrs by LC-MS/MS analysis; assay type: ADME, organism-based; conditions: in vivo
# Mus musculus [18] = assay: Dose normalized AUC (0 to 24 hrs) in C57BL/6 mouse at 26.1 mg/kg administered as single dose via oral gavage by LC-MS/MS analysis; assay type: ADME, organism-based; conditions: in vivo
# [19] = Clearance in C57BL/6 mouse at 28.5 mg/kg, iv administered as single dose measured up to 8 hrs by LC-MS/MS analysis; assay type: ADME, organism-based; conditions: in vivo
# Mus musculus [20] = assay: Dose normalized AUC (0 to infinity) in CD-1 mouse at 30 mg/kg, iv after 24 hrs by LC-MS/MS analysis; assay type: ADME, organism-based; conditions: in vivo
# [21] = Volume of distribution at steady state in CD-1 mouse at 30 mg/kg, iv after 24 hrs by LC-MS/MS analysis; assay type: ADME, organism-based; conditions: in vivo, read-out: Vdss
# Mus musculus [22] = assay: Toxicity in mouse at 50 mg/kg, qd; assay type: organism-based; conditions: in vivo
# [23] = AUC (0 to 24 hrs) in CD-1 mouse at 30 mg/kg administered via oral gavage by LC-MS/MS analysis; assay type: ADME, organism-based; parameters: dose 30 mg/kg, time < 24 hr, route oral; conditions: in vivo
# [24] = Oral bioavailability in CD-1 mouse at 30 mg/kg administered via gavage after 24 hrs by LC-MS/MS analysis; assay type: ADME, organism-based; conditions: in vivo
# [25] = Oral bioavailability in C57BL/6 mouse at 26.1 mg/kg administered as single dose via gavage measured up to 24 hrs by LC-MS/MS analysis; assay type: ADME, organism-based; conditions: in vivo
# Mus musculus [26] = assay: Dose normalized AUC (0 to infinity) in C57BL/6 mouse at 28.5 mg/kg, iv administered as single dose measured up to 8 hrs by LC-MS/MS analysis; assay type: ADME, organism-based; conditions: in vivo
# [27] = Half life in C57BL/6 mouse at 28.5 mg/kg, iv administered as single dose measured up to 8 hrs by LC-MS/MS analysis; assay type: ADME, organism-based; conditions: in vivo
# Mus musculus [28] = assay: Dose normalized AUC (0 to 24 hrs) in CD-1 mouse at 30 mg/kg administered via oral gavage by LC-MS/MS analysis; assay type: ADME, organism-based; conditions: in vivo
# [29] = Tmax in C57BL/6 mouse at 26.1 mg/kg administered as single dose via oral gavage measured up to 24 hrs by LC-MS/MS analysis; assay type: ADME, organism-based; conditions: in vivo
# [30] = Cmax in C57BL/6 mouse at 26.1 mg/kg administered as single dose via oral gavage measured up to 24 hrs by LC-MS/MS analysis; assay type: ADME, organism-based; parameters: dose 26.1 mg/kg, route oral; conditions: in vivo
# [31] = AUC (0 to infinity) in C57BL/6 mouse at 28.5 mg/kg, iv administered as single dose measured up to 8 hrs by LC-MS/MS analysis; assay type: ADME, organism-based; parameters: dose 28.5 mg/kg, time infinity, route intravenous; conditions: in vivo
smiles,measurement,setting,value
Cl.NC[C@H]1OB(O)c2c(OCCO)ccc(Cl)c21,Activity,[1],Dose-dependent effect
same,Activity,[2],4.7 log10CFU
same,Vd,[3],2.3 L/kg
same,Tmax,[4],0.9 h
same,half-life,[5],3.6 h
same,Activity,[6],4.6 log10CFU
same,MTD,[7],300 mg/kg
same,Activity,[8],4.3 log10CFU
same,AUC(0-inf),[9],11100 ng·h/mL
same,Activity,[10],4.4 log10CFU
same,IC50,[11],132 µM
same,AUC/dose,Mus musculus [12],2.03 µg·h/mL/mg/kg
same,AUC(0-t) at 24 h,[13],88200 ng·h/mL
same,AUC/dose,Mus musculus [14],2.94 µg·h/mL
same,Activity,[15],6.4 log10CFU
same,Cmax,[16],17800 ng/mL
same,clearance,[17],8.5 mL/min/kg
CCOc1ccc(Br)c2c1B(O)O[C@@H]2CN,AUC/dose,Mus musculus [18],2.98 µg·h/mL
same,clearance,[19],6.6 mL/min/kg
same,AUC/dose,Mus musculus [20],1.45 µg·h/mL/mg/kg
same,Vd,[21],3.2 L/kg
same,Activity,Mus musculus [22],Toxic
same,AUC(0-t) at 24 h,[23],57600 ng·h/mL
same,bioavailability,[24],100%
same,bioavailability,[25],100%
same,AUC/dose,Mus musculus [26],2.54 µg·h/mL/mg/kg
same,half-life,[27],3.1 h
same,AUC/dose,Mus musculus [28],1.92 µg·h/mL
same,Tmax,[29],2 h
same,Cmax,[30],11100 ng/mL
same,AUC(0-inf),[31],72300 ng·h/mL
